Assay results: ChEMBL document CHEMBL5661968, “Antitumor activity of ZSTK474, a new phosphatidylinositol 3-kinase inhibitor” (J Natl Cancer Inst, 2006)
Calls of active or inactive are those of the source. No cut-off for these calls is given here.

Columns and labels:
[1] = Growth inhibition of human BSY1 cells measured after 48 hrs by sulforhodamine B assay; format: functional; settings: BSY-1
Summary of the method: (§1)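 JFCR39 panel lines were grown in RPMI 1640 with 5% FBS, penicillin and streptomycin at 37 °C in 5% CO2. After 48 h of drug exposure, total cellular protein was measured by sulforhodamine B staining. GI50 was calculated by a previously described method.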

MCF7 = assay: Growth inhibition of human MCF7 cells measured after 48 hrs by sulforhodamine B assay; format: functional; summary of the method: as §1
U-251 = assay: Growth inhibition of human U-251 cells measured after 48 hrs by sulforhodamine B assay; format: functional; summary of the method: as §1
LOX IMVI = assay: Growth inhibition of human LOX IMVI cells measured after 48 hrs by sulforhodamine B assay; format: functional; summary of the method: as §1
RXF 631 = assay: Growth inhibition of human RXF 631 cells measured after 48 hrs by sulforhodamine B assay; format: functional; summary of the method: as §1
St-4 = assay: Growth inhibition of human St-4 cells measured after 48 hrs by sulforhodamine B assay; format: functional; summary of the method: as §1
[2] = (§2) Inhibition of PI3K in human A549 cell lysate preincubated with compound for 5 mins followed by [gamma-32p]-ATP addition measured after 20 mins by immunoprecipitation based liquid scintillation spectroscopic analysis; format: subcellular
Summary of the method: (§3)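 PI3K immunoprecipitated with anti-p85 polyclonal antibody and protein G–agarose from A549 lysate (2–4 mg/mL protein), washed, suspended in buffer C (100 mM NaCl, 20 mM Tris pH 7.5) with 200 μg/mL phosphatidylinositol; compound preincubated 5 min at 25 °C; reaction started with [γ-32P]ATP (20 μM final) and 20 mM MgCl2, run 20 min at 25 °C; PI3P separated by TLC, counted by scintillation; activity as % of no-compound cpm.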

A549 [3] = assay: as §2; format: subcellular; settings: dose 0.01-1 µM, time 25.0 min; summary of the method: as §3
[4] = molecular target: Ribosomal protein S6 kinase beta-1 (Homo sapiens) (UniProt P23443); assay: Inhibition of p70S6K phosphorylation at Thr-389 residue in human A549 cells measured after 3 hrs by immunoblotting analysis; format: cell-based; settings: dose <= 2.0 µM
Sequence of Ribosomal protein S6 kinase beta-1 (Homo sapiens) (P23443 whole entry, looked up): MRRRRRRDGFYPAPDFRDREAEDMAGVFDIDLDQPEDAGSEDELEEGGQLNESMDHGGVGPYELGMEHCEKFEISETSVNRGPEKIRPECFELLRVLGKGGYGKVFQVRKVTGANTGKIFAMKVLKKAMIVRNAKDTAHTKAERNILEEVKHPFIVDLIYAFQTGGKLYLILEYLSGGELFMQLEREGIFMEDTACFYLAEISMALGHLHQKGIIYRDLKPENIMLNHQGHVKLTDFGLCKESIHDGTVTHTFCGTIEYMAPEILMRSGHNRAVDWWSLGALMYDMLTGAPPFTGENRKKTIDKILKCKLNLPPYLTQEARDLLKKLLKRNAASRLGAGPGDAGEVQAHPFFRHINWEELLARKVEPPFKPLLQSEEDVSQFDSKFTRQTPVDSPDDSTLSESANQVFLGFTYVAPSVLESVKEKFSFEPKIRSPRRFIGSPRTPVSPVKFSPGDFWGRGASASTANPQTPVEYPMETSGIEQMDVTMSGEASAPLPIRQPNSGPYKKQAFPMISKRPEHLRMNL
Summary of the method: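 A549 cells treated over 0 to 2.0 μM; lysed in 10 mM Tris–HCl pH 7.4, 50 mM NaCl, NaF, pyrophosphate, vanadate, EDTA, protease inhibitors, 0.5% NP-40, 0.1% SDS; proteins resolved by SDS-PAGE, blotted to PVDF, probed with phospho-specific antibodies, HRP secondary, ECL detection.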

A549 [5] = assay: Downregulation of cyclin D1 expression in human A549 cells measured after 3 hrs by immunoblotting analysis; format: functional, cell-based; settings: dose <= 2.0 µM
Summary of the method: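 A549 cells were lysed in Tris-HCl pH 7.4 buffer with NaF, pyrophosphate, Na3VO4, EDTA, aprotinin, PMSF, 0.5% NP-40 and 0.1% SDS. Lysates were run on SDS-PAGE and blotted to PVDF. Blots were probed with rabbit anti-cyclin D1 polyclonal (1:200), then HRP anti-rabbit IgG, and detected by ECL chemiluminescence.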

A549 [6] = assay: Antitumor activity against human A549 cells xenografted in nude mouse assessed as inhibition of tumor growth at 400 mg/kg, po administered on day 0 to 13 except for day 3 and 10 measured after 14 days; format: functional, organism-based; settings: time 14.0 day
Summary of the method: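 Female BALB/c-background nude mice were implanted s.c. with 3 × 3 × 3 mm tumor fragments. At 100–300 mm3 tumor volume (day 0), groups of five were randomized and dosed orally at 400 mg/kg on days 0–13, skipping days 3 and 10. Caliper volume was (L×W2)/2, relative to day 0 (RTV). T/C% on day 14 = 100 × mean treated RTV / mean control RTV.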

[7] = molecular target: Dual specificity mitogen-activated protein kinase kinase 2 (Homo sapiens) (UniProt P36507); assay: Inhibition of MEK2 phosphorylation at Ser-217/221 residues in human A549 cells measured after 3 hrs by immunoblotting analysis; settings: dose <= 2.0 µM
Sequence of Dual specificity mitogen-activated protein kinase kinase 2 (Homo sapiens) (P36507 whole entry): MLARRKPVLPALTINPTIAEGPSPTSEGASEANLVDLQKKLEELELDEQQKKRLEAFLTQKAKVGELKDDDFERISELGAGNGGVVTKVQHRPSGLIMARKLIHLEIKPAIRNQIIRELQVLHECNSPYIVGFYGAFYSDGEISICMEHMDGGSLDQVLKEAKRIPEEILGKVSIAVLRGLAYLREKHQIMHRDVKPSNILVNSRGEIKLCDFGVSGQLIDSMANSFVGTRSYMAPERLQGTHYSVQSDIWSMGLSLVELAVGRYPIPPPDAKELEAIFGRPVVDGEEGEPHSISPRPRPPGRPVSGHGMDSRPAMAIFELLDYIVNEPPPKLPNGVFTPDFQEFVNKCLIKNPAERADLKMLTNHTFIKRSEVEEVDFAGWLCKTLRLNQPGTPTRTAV

`FC(F)c1nc2ccccc2n1-c1nc(N2CCOCC2)nc(N2CCOCC2)n1` [ZSTK-474] showed a GI50 [1] of 93.3 nM, a GI50 (MCF7) of 45.7 nM and a GI50 (U-251) of 1100 nM. The GI50 (LOX IMVI) was 457 nM, the GI50 (RXF 631) was 724 nM and the GI50 (St-4) was 1700 nM. The IC50 [2] was 37 nM, the Activity (A549 [3]) was “Dose-Dependent Effect” and the inhibition [4] was “Dose-Dependent Effect”. The Activity (A549 [5]) was “Dose-Dependent Effect”, the Activity (A549 [6]) was “Active” and the inhibition [7] was “inactive”.
